ChEMBL document CHEMBL1150299, “Design, synthesis, and application of novel triclosan prodrugs as potential antimalarial and antibacterial agents” (Bioorg Med Chem, 2008)
≈ marks a conversion by molar mass, not a printed value.

What was measured:
[1] = tested on: Escherichia coli; test: Antibacterial activity against wild type Escherichia coli K12 after 12 hrs by microdilution method; type: functional, organism-based; conditions: K12, 12 h
In short: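 Wild-type K12 grown in LB to mid-log, diluted 100-fold; 100 µl used to inoculate tubes of 10 mL LB containing inhibitor (stocks about 10 mM in DMSO). IC50 is the mean of at least three sets; values are means ± SD of at least three experiments in duplicate.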

[2] = tested on: Plasmodium falciparum; test: Antimalarial activity against chloroquine-sensitive Plasmodium falciparum FCK2; type: functional, organism-based
[3] = Stability at -10 to 40 degC after 24 hrs by FPLC assay; type: physicochemical
In short: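 Prodrugs held in Luria Broth (pH 7.2) for 24 h at temperatures between -10 and 40 °C. Release of triclosan monitored by FPLC with UV detection.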

[4] = tested on: Escherichia coli; test: Stability assessed as half life of prodrug disappearance in Escherichia coli culture; type: ADME, organism-based; conditions: in vivo
In short: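 E. coli cultures exposed to prodrug for 0, 2, 5, 10 and 20 min, then pelleted at 4 °C, washed in LB and resuspended in 50 mM Tris pH 7.5. Extracts cleaned by solid-phase extraction with methanol elution, then run on C18 reverse-phase FPLC with isocratic acetonitrile and UV detection at 230 nm. Half-life taken from prodrug disappearance.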

[5] = tested on: Plasmodium falciparum; test: Stability assessed as half life of prodrug disappearance in Plasmodium falciparum culture; type: ADME, organism-based; conditions: in vivo
In short: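 Synchronized young-trophozoite cultures treated with prodrug for 0, 0.5, 3, 6, 12, 18, 24 and 36 h. Parasites isolated into PBS, processed by solid-phase extraction, then analysed by C18 reverse-phase FPLC with absorbance at 230 nm. Half-life derived from loss of the prodrug peak.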

Compound | IC50 [1] [µM] | MIC [1] [µM] | IC50 [2] [µM] | MIC [2] [µM] | Stability [3] | t1/2 [4] [min] | t1/2 [5] [min]
O=C(Oc1cc(Cl)ccc1Oc1ccc(Cl)cc1Cl)c1cccnc1 | 3.1 | 9 (≈ 3.55 µg/mL) | 1.15 | 9.7 (≈ 3.83 µg/mL) | Stable | – | –
CCCCC(=O)Oc1cc(Cl)ccc1Oc1ccc(Cl)cc1Cl | 140 | – | 8.9 | 33.8 (≈ 12.6 µg/mL) | Stable | – | –
C[N+](C)(C)CCOC(=O)CCCC(=O)Oc1cc(Cl)ccc1Oc1ccc(Cl)cc1Cl.[Cl-] | 0.42 | 1 | 3.02 | 19.7 | Stable | 8 | –
CC(=O)CCC(=O)Oc1cc(Cl)ccc1Oc1ccc(Cl)cc1Cl | 77 | – | 0.68 | 6.2 (≈ 2.4 µg/mL) | Stable | – | 572
Oc1cc(Cl)ccc1Oc1ccc(Cl)cc1Cl [TRICLOSAN] | 0.75 | 1 (≈ 0.29 µg/mL) | 2.29 | 17.6 (≈ 5.1 µg/mL) | Stable | – | –
C[n+]1cccc(C(=O)Oc2cc(Cl)ccc2Oc2ccc(Cl)cc2Cl)c1.[Cl-] | 3.6 | 10.2 | 2.07 | 13.7 | Stable | – | –

Stronger by IC50 [1], values ahead:

IC50 [1] [µM] | MIC [1] [µM] | IC50 [2] [µM] | MIC [2] [µM] | Stability [3] | t1/2 [4] [min] | t1/2 [5] [min] | Compound
0.33 | 0.75 (≈ 0.303 µg/mL) | 0.52 | 4.8 (≈ 1.94 µg/mL) | Stable | 9 | 570 | O=C(O)CCCC(=O)Oc1cc(Cl)ccc1Oc1ccc(Cl)cc1Cl
0.26 | 0.55 (≈ 0.261 µg/mL) | 0.62 | 7.9 (≈ 3.75 µg/mL) | Stable | 6 | 567 | CN(C)CCOC(=O)CCCC(=O)Oc1cc(Cl)ccc1Oc1ccc(Cl)cc1Cl
0.22 | 0.6 (≈ 0.233 µg/mL) | 6.7 | 27.9 (≈ 10.8 µg/mL) | Stable | 12 | – | NC(=O)CCC(=O)Oc1cc(Cl)ccc1Oc1ccc(Cl)cc1Cl
